Reference: ChEMBL document CHEMBL1926651, “Design, synthesis, antiviral and cytostatic evaluation of novel isoxazolidine nucleotide analogues with a 1,2,3-triazole linker” (Eur J Med Chem, 2012)
Active and inactive are the calls of the source. The calls are words filed in the database; no cut-off is given here.

Legend:
[1] = Cytotoxicity against CRFK cells assessed as change in cell morphology up to 100 uM; format: cell-based, Felis catus; conditions: cat
Procedure, shortened: (§1)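 Uninfected host-cell cultures were examined under the microscope. MCC was taken as the lowest compound concentration producing a detectable alteration of normal cell morphology, assessed at concentrations up to 100 μM.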

Coxsackievirus B4 [2] = test: Antiviral activity against Coxsackievirus B4 infected in human HeLa cells assessed as inhibition of viral plaque formation at 250 uM; format: functional, organism-based
Procedure, shortened: (§2)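 Confluent host cell monolayers were inoculated with 100 CCID50 of virus in the presence of test compound at serial dilutions (250, 50, 10, … μM). Viral cytopathicity was scored once it reached completion in untreated virus-infected controls.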

Human alphaherpesvirus 1 [3] = test: Antiviral activity against thymidine kinase-deficient acv-resistant Herpes simplex virus 1 KOS infected in human HEL cells assessed as inhibition of viral plaque formation at 250 uM; format: functional, organism-based
Human alphaherpesvirus 3 [4] = test: Antiviral activity against thymidine kinase-positive Varicella Zoster virus Oka infected in human HEL cells assessed as inhibition of viral plaque formation at 250 uM; format: functional, cell-based; conditions: strain Oka vaccine
HEL [5] = test: Cytotoxicity against human HEL cells assessed as change in cell morphology up to 100 uM; format: cell-based; procedure, shortened: as §1
HEL [6] = test: Cytotoxicity against human HEL cells 3 days by coulter counting; format: functional; conditions: 72 h
Procedure, shortened: (§3)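 Cells were suspended at 300,000–500,000 cells/mL and added 1:1 to compound dilutions. Incubation was at 37 °C, 2 days for L1210 and 3 days for CEM, HeLa and HEL. Cells were counted with a Coulter counter. CC50 is the concentration inhibiting cell proliferation by 50%.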

Punta Toro virus = test: Antiviral activity against Punta Toro virus infected in african green monkey Vero cells assessed as inhibition of viral plaque formation at 250 uM; format: functional, organism-based
[7] = tested on: Vesicular stomatitis virus; test: Antiviral activity against Vesicular stomatitis virus infected in human HEL cells assessed as inhibition of viral plaque formation at 250 uM; format: functional, organism-based; procedure, shortened: as §2
[8] = tested on: Vesicular stomatitis virus; test: Antiviral activity against Vesicular stomatitis virus infected in human Hela cells assessed as inhibition of viral plaque formation at 250 uM; format: functional, organism-based
Human betaherpesvirus 5 [9] = test: Antiviral activity against Human cytomegalovirus AD169 infected in human HEL cells assessed as inhibition of viral plaque formation at 250 uM; format: functional, organism-based
Feline coronavirus = test: Antiviral activity against Feline coronavirus infected in CrFK cells assessed as inhibition of viral plaque formation at 250 uM; format: functional, organism-based; procedure, shortened: as §2
Coxsackievirus B4 [10] = test: Antiviral activity against Coxsackievirus B4 infected in african green monkey Vero cells assessed as inhibition of viral plaque formation at 250 uM; format: functional, organism-based; procedure, shortened: as §2
Human alphaherpesvirus 2 = test: Antiviral activity against Herpes simplex virus 2 G infected in human HEL cells assessed as inhibition of viral plaque formation at 250 uM; format: functional, organism-based; conditions: strain G
Human alphaherpesvirus 3 [11] = test: Antiviral activity against thymidine kinase-deficient Varicella Zoster virus 07/1 infected in human HEL cells assessed as inhibition of viral plaque formation at 250 uM; format: functional, organism-based
HeLa [12] = test: Cytotoxicity against human HeLa cells assessed as change in cell morphology up to 100 uM; format: cell-based; procedure, shortened: as §1
CCRF-CEM = test: Cytotoxicity against human CEM cells 3 days by coulter counting; format: functional; conditions: 72 h; procedure, shortened: as §3
Human respirovirus 3 = test: Antiviral activity against Parainfluenza-3 virus infected in african green monkey Vero cells assessed as inhibition of viral plaque formation at 250 uM; format: functional, organism-based; procedure, shortened: as §2
[13] = tested on: Mammalian orthoreovirus 1; test: Antiviral activity against Reovirus-1 infected in african green monkey Vero cells assessed as inhibition of viral plaque formation at 250 uM; format: functional, organism-based; procedure, shortened: as §2
Human alphaherpesvirus 1 [14] = test: Antiviral activity against Herpes simplex virus 1 KOS infected in human HEL cells assessed as inhibition of viral plaque formation at 250 uM; format: functional, organism-based; procedure, shortened: as §2
Vaccinia virus = test: Antiviral activity against Vaccinia virus infected in human HEL cells assessed as inhibition of viral plaque formation at 250 uM; format: functional, organism-based; conditions: Orthopoxvirus vaccinia; procedure, shortened: as §2
[15] = tested on: Respiratory syncytial virus; test: Antiviral activity against Respiratory syncytial virus infected in human HeLa cells assessed as inhibition of viral plaque formation at 250 uM; format: functional, organism-based; procedure, shortened: as §2
Sindbis virus = test: Antiviral activity against Sindbis virus infected in african green monkey Vero cells assessed as inhibition of viral plaque formation at 250 uM; format: functional, organism-based; procedure, shortened: as §2
Felid alphaherpesvirus 1 = test: Antiviral activity against Felid herpesvirus 1 infected in CrFK cells assessed as inhibition of viral plaque formation at 250 uM; format: functional, organism-based; procedure, shortened: as §2
L1210 = test: Cytotoxicity against mouse L1210 cells 2 days by coulter counting; format: functional; conditions: L1210, 48 h; procedure, shortened: as §3
MDCK = test: Cytotoxicity against MDCK cells assessed as change in cell morphology up to 100 uM; format: cell-based, Canis lupus familiaris; conditions: dog; procedure, shortened: as §1
HeLa [16] = test: Cytotoxicity against human HeLa cells 3 days by coulter counting; format: functional; conditions: 72 h; procedure, shortened: as §3
[17] = tested on: Human immunodeficiency virus 2; test: Antiviral activity against Human immunodeficiency virus 2 infected in human CEM cells assessed as inhibition of virus-induced giant cell formation after 4 days by microscopic analysis; format: functional, organism-based; conditions: CCRF-CEM
Procedure, shortened: (§4)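 CEM cells at about 3 × 10⁵ cells/cm³ were infected with 100 CCID50/mL of HIV-1(IIIB) or HIV-2(ROD), then seeded into wells holding test compound dilutions. After 4 days at 37 °C, virus-induced giant cell formation was scored microscopically.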

Human betaherpesvirus 5 [18] = test: Antiviral activity against Human cytomegalovirus Davis infected in human HEL cells assessed as inhibition of viral plaque formation at 250 uM; format: functional, organism-based
Vero = test: Cytotoxicity against african green monkey Vero cells assessed as change in cell morphology up to 100 uM; format: cell-based; conditions: chlorocebus sabaeus; procedure, shortened: as §1
[19] = tested on: Human immunodeficiency virus 1; test: Antiviral activity against Human immunodeficiency virus 1 infected in human CEM cells assessed as inhibition of virus-induced giant cell formation after 4 days by microscopic analysis; format: functional, organism-based; conditions: CCRF-CEM; procedure, shortened: as §4

Row | Compound | Activity (Coxsackievirus B4 [2]) | Activity (Human alphaherpesvirus 1 [3]) | Activity (Human alphaherpesvirus 3 [4]) | CC50 (HEL [6]) [µM] | Activity (Punta Toro virus) | Activity [7] | Activity [8] | Activity (Human betaherpesvirus 5 [9]) | Activity (Feline coronavirus) | Activity (Coxsackievirus B4 [10]) | Activity (Human alphaherpesvirus 2) | Activity (Human alphaherpesvirus 3 [11]) | CC50 (CCRF-CEM) [µM] | Activity (Human respirovirus 3) | Activity [13] | Activity (Human alphaherpesvirus 1 [14]) | Activity (Vaccinia virus) | Activity [15] | Activity (Sindbis virus) | Activity (Felid alphaherpesvirus 1) | also measured
1 | CCOP(=O)(OCC)[C@@H]1C[C@@H](n2cc(-c3ccccc3)nn2)ON1C (racemic) | inactive | inactive | inactive | 40 | inactive | inactive | inactive | inactive | inactive | inactive | inactive | inactive | > 250 | inactive | inactive | inactive | inactive | inactive | inactive | inactive | Activity [1]: Non-toxic; Activity (HEL [5]): Non-toxic; Activity (HeLa [12]): Non-toxic; CC50 (L1210): > 250 µM; Activity (MDCK): Non-toxic; CC50 (HeLa [16]): > 250 µM; Activity [17]: inactive; Activity (Human betaherpesvirus 5 [18]): inactive; Activity (Vero): Non-toxic; Activity [19]: inactive
2 | CCOP(=O)(OCC)[C@@H]1C[C@@H](n2cc(Cn3cc(C)c(=O)[nH]c3=O)nn2)ON1C (relative stereo) | inactive | inactive | inactive | > 100 | inactive | inactive | inactive | inactive | inactive | inactive | inactive | inactive | > 250 | inactive | inactive | inactive | inactive | inactive | inactive | inactive | CC50 (L1210): ≥ 250 µM; CC50 (HeLa [16]): > 250 µM; Activity [17]: inactive; Activity (Human betaherpesvirus 5 [18]): inactive; Activity [19]: inactive
3 | CCOP(=O)(OCC)[C@@H]1C[C@@H](n2cc(Cn3ccc(NC(C)=O)nc3=O)nn2)ON1C (relative stereo) | inactive | inactive | inactive | > 100 | inactive | inactive | inactive | inactive | inactive | inactive | inactive | inactive | > 250 | inactive | inactive | inactive | inactive | inactive | inactive | inactive | CC50 (L1210): ≥ 250 µM; CC50 (HeLa [16]): > 250 µM; Activity [17]: inactive; Activity (Human betaherpesvirus 5 [18]): inactive; Activity [19]: inactive
4 | CCOP(=O)(OCC)[C@@H]1C[C@@H](n2cc(C(=O)OC)nn2)ON1C (relative stereo) | inactive | inactive | inactive | > 100 | inactive | inactive | inactive | inactive | inactive | inactive | inactive | inactive | > 250 | inactive | inactive | inactive | inactive | inactive | inactive | inactive | CC50 (L1210): 191 µM; CC50 (HeLa [16]): > 250 µM; Activity [17]: inactive; Activity (Human betaherpesvirus 5 [18]): inactive; Activity [19]: inactive
5 | CCOP(=O)(OCC)[C@@H]1C[C@H](n2cc(Cn3ccc(NC(C)=O)nc3=O)nn2)ON1C (relative stereo) | inactive | inactive | inactive | > 100 | inactive | inactive | inactive | inactive | inactive | inactive | inactive | inactive | > 250 | inactive | inactive | inactive | inactive | inactive | inactive | inactive | CC50 (L1210): > 250 µM; CC50 (HeLa [16]): > 250 µM; Activity [17]: inactive; Activity (Human betaherpesvirus 5 [18]): inactive; Activity [19]: inactive
6 | CCOP(=O)(OCC)[C@@H]1C[C@H](n2cc(Cn3cnc4c(N)ncnc43)nn2)ON1C (relative stereo) | inactive | inactive | inactive | > 100 | inactive | inactive | inactive | inactive | inactive | inactive | inactive | inactive | > 250 | inactive | inactive | inactive | inactive | inactive | inactive | inactive | CC50 (L1210): 147 µM; CC50 (HeLa [16]): ≥ 250 µM; Activity [17]: inactive; Activity (Human betaherpesvirus 5 [18]): inactive; Activity [19]: inactive
7 | CCOP(=O)(OCC)[C@@H]1C[C@H](n2cc(C(=O)OC)nn2)ON1C (relative stereo) | inactive | inactive | inactive | > 100 | inactive | inactive | inactive | inactive | inactive | inactive | inactive | inactive | > 250 | inactive | inactive | inactive | inactive | inactive | inactive | inactive | CC50 (L1210): 166 µM; CC50 (HeLa [16]): > 250 µM; Activity [17]: inactive; Activity (Human betaherpesvirus 5 [18]): inactive; Activity [19]: inactive
